Source: publication PMC9290582 (British Journal of Clinical Pharmacology, 2021)
One block for each compound: values may come before it.

How the values were obtained:
[1] = cited from earlier work
[2] = Model-predicted steady-state exposure and covariate effects; type: in vivo, human; conditions: for Reduction of AUC24h,ss by coadministration of PPIs: population PK study; for Exposure lower with concomitant PPI use: relative to a reference patient
Outline: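 Exposure simulated stochastically from the final population PK model at 100 mg BID. AUC24h,ss and Cmax,ss were reported as model-predicted medians (90% prediction interval) relative to a reference patient: B-cell malignancy, ECOG PS 0 or 1, no concomitant PPI. A covariate effect was deemed not relevant if its change and 95% CI fell within 0.8–1.25.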

[3] = Population pharmacokinetic analysis; type: in vivo, human; conditions: for CL/F, apparent clearance / Vp/F, apparent peripheral volume of distribution: parent; for Covariate effect ECOG 2—CL/F / Covariate effect Healthy subject—CL/F / Covariate effect Healthy subject—Vp/F / Covariate effect PPI—F1 (relative bioavailability): relative change (1 + estimate)
Outline: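 Model: 2-compartment, 5-transit absorption chain, first-order absorption and elimination. Metabolite formation was CL/F × fraction metabolized, fixed at 0.4. BSV and BOV were exponential; residual error was additive on log scale. Precision was checked by bootstrap.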

[4] = system: Bruton tyrosine kinase (BTK); conditions: cited from earlier work
[5] = cited from earlier work; remark: listed apart in the source
[6] = high-calorie meal vs. fasting conditions; cited from earlier work
[7] = healthy subjects; ref data on file; cited from earlier work
[8] = bootstrap 50th [2.5th, 97.5th percentile]
[9] = final model fixed effect, estimate (%RSE)
[10] = final model, bootstrap 50th [2.5th, 97.5th percentile]
[11] = relative to a reference cancer population

- Reduction of AUC24h,ss by coadministration of PPIs [2]: 36%
- Exposure lower with concomitant PPI use [2]: 36%
- BSV CLM/F [3, 8]: 13.1 [9.22, 20.2] CV%
- BSV QM/F [3, 8]: 40 [23.8, 59.2] CV%
- BSV VcM/F [3, 8]: 53.3 [36.9, 71.1] CV%
- BSV VpM/F [3, 8]: 21.2 [15.3, 41.2] CV%
- BSV CLM/F ([3]; estimate (%RSE)): 11.8 (21.1) CV%
- BSV QM/F ([3]; estimate (%RSE)): 40.7 (14.4) CV%
- BSV VcM/F ([3]; estimate (%RSE)): 47.2 (12.1) CV%
- BSV VpM/F ([3]; estimate (%RSE)): 19.2 (30.5) CV%
- CLM/F, apparent clearance metabolite [3, 9]: 21.8 (1.98) L/h
- VcM/F, apparent central volume of distribution metabolite [3, 9]: 22.7 (6.66) L
- VpM/F, apparent peripheral volume of distribution metabolite [3, 9]: 89.2 (4.58) L
- CLM/F, apparent clearance metabolite [3, 10]: 21.6 [20.2, 22.6] L/h
- VcM/F, apparent central volume of distribution metabolite [3, 10]: 22.7 [19.5, 25.8] L
- VpM/F, apparent peripheral volume of distribution metabolite [3, 10]: 88.1 [77.6, 97] L
Structure (SMILES): CC#CC(=O)NCCCC(=O)c1nc(-c2ccc(C(=O)Nc3ccccn3)cc2)c2c(N)nccn12 [ACP‐5862]
- Mean exposure relative to that of acalabrutinib [1]: approximately 2 fold
- Potency for BTK inhibition relative to acalabrutinib [4]: approximately half as potent as acalabrutinib

- Reduction of AUC24h,ss by coadministration of PPIs [2]: 36%
- AUC24h,ss higher in subjects with ECOG PS ≥ 2 [2, 11]: 21%
- AUC24h,ss lower in healthy subjects [2, 11]: 32%
- Cmax,ss higher in subjects with ECOG PS ≥ 2 [2, 11]: 14%
- Cmax,ss lower in healthy subjects [2, 11]: 24%
- Exposure lower with concomitant PPI use [2]: 36%
- BOV F1 (between-occasion variability, relative bioavailability) [3, 8]: 55.3 [50.4, 61.1] CV%
- BOV MTT (between-occasion variability) [3, 8]: 119 [104, 137] CV%
- BSV CL/F (between-subject variability) [3, 8]: 24.1 [20.4, 28] CV%
- BSV Vc/F [3, 8]: 284 [225, 367] CV%
- BSV Vp/F [3, 8]: 33.9 [25, 42.4] CV%
- BOV F1 (between-occasion variability, relative bioavailability) ([3]; estimate (%RSE)): 56.1 (1.80) CV%
- BOV MTT (between-occasion variability) ([3]; estimate (%RSE)): 118 (2.39) CV%
- BSV CL/F (between-subject variability) ([3]; estimate (%RSE)): 23.8 (5.86) CV%
- BSV Vc/F ([3]; estimate (%RSE)): 270 (6.51) CV%
- BSV Vp/F ([3]; estimate (%RSE)): 33.7 (6.96) CV%
- Ka, first-order absorption rate constant [3, 9]: 1.48 (2.63) h^−1
- MTT, mean transit time [3, 9]: 0.459 (4.16) h
- CL/F, apparent clearance [3, 9]: 134 (1.97) L/h
- Vp/F, apparent peripheral volume of distribution [3, 9]: 110 (3.45) L
- Ka, first-order absorption rate constant [3, 10]: 1.48 [1.41, 1.55] h^−1
- MTT, mean transit time [3, 10]: 0.460 [0.426, 0.492] h
- CL/F, apparent clearance [3, 10]: 132 [126, 139] L/h
- Vp/F, apparent peripheral volume of distribution [3, 10]: 108 [97.6, 120] L
- Covariate effect ECOG 2—CL/F [3, 8]: −0.158 [−0.274, −0.032]
- Covariate effect Healthy subject—CL/F [3, 8]: 0.467 [0.367, 0.569]
- Covariate effect Healthy subject—Vp/F [3, 8]: −0.554 [−0.6, −0.496]
- Covariate effect PPI—F1 (relative bioavailability) [3, 8]: −0.368 [−0.49, −0.228]
- Covariate effect ECOG 2—CL/F ([3]; estimate (%RSE)): −0.171 (36.2)
- Covariate effect Healthy subject—CL/F ([3]; estimate (%RSE)): 0.467 (19.3)
- Covariate effect Healthy subject—Vp/F ([3]; estimate (%RSE)): −0.556 (5.59)
- Covariate effect PPI—F1 (relative bioavailability) ([3]; estimate (%RSE)): −0.358 (7.01)
- BOV on MTT ([3]; remaining variability in absorption not related to PPIs): 118%
Structure (SMILES): CC#CC(=O)N1CCC[C@H]1c1nc(-c2ccc(C(=O)Nc3ccccn3)cc2)c2c(N)nccn12 [acalabrutinib]
- Solubility dependence on pH [5]: decreases with increasing gut pH
- Effect of a high-calorie meal on Cmax [6]: delayed and decreased
- Effect of a high-calorie meal on mean AUC [6]: similar
- Decrease of AUC on coadministration with omeprazole (PPI) [7]: 43%
